Measured values published in ChEMBL document CHEMBL1121642, “Synthesis and antiherpetic activity of some 4-[(aryloxy)alkyl]pyrazoles” (1981).
Converted amounts (≈) assume the structure as drawn. The source made the active and inactive calls. No cut-off for these calls is given here.

How the values were obtained:
Human alphaherpesvirus 2 [1] = experiment: Tested in vitro for minimum inhibitory activity against Herpes simplex virus type -2 (HSV-2); format: functional
Mus musculus [2] = species on record: Mus musculus; experiment: Effect on the survival rate of mice infected intravaginally with Herpes simplex virus type -2 (HSV-2) at 2.5% dosage twice in a day; format: functional
In short: (§1)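 Mice infected intravaginally with a tampon (dental pellet) saturated with HSV suspension. Aqueous drug solution given intravaginally b.i.d. on cotton tampons, starting 4 h postinfection. Each tampon stayed in 24 h, was re-moistened with 0.02 mL drug 6 h after insertion, and was replaced daily. Deaths were recorded daily to 14 days. Read-out: % survival and average survival time, with survivors scored >14 days.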

Mus musculus [3] = species on record: Mus musculus; experiment: Effect on the survival rate of mice infected intravaginally with Herpes simplex virus type -2 (HSV-2) at 1.25% dosage twice in a day; format: functional; in short: as §1
Mus musculus [4] = species on record: Mus musculus; experiment: Effect on the survival rate of mice infected intravaginally with Herpes simplex virus type -2 (HSV-2) at 5% dosage twice in a day; format: functional; in short: as §1
Human alphaherpesvirus 2 [5] = experiment: Tested in vitro for minimum inhibitory activity against Herpes simplex virus type -2 (HSV-2); Inactive; format: functional, organism-based
Mus musculus [6] = experiment: Effect on the survival rate of mouse infected with herpes genitalis (HSV-2) administered intravaginally at 5% dosage twice in a day; format: functional
In short: (§2)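 HSV-2 mouse genital model, infected intravaginally. Drug prepared in water + 1% gum tragacanth and given intravaginally b.i.d. via saturated cotton tampons, starting 4 h postinfection. Tampons were re-dosed with 0.02 mL 6 h after insertion and replaced daily. Test ended at day 14, with survivors assigned survival time >14 days. Read-out: % survival and average survival time.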

Mus musculus [7] = experiment: Effect on the survival rate of mouse infected with herpes genitalis (HSV-2) administered intravaginally at 2% dosage twice in a day; format: functional; in short: as §2
Mus musculus [8] = species on record: Mus musculus; experiment: Number of mice recovered from virus infected with Herpes simplex virus type-2 at 5% dosage twice in 6 th day out of 8 mice sampled; format: functional
In short: (§3)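 Mice were infected intravaginally with HSV-2 Curtis strain. Starting 4 h postinfection, they were treated intravaginally with cotton tampons saturated with 10, 5, 2.5 or 1.25% drug solution, replaced daily, plus 0.02 mL added 6 h later. Vaginal washings with 1.5 mL M-199 were taken each morning on days 1–7, frozen at −70 °C and assayed in BSC-1 cells. Read-out: mice with recoverable virus/mice sampled.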

Mus musculus [9] = species on record: Mus musculus; experiment: Number of mice recovered from virus infected with Herpes simplex virus type-2 at 5% dosage twice in 7 th day out of 8 mice sampled; format: functional; in short: as §3
Mus musculus [10] = experiment: Effect on the survival rate of mice infected with HSV-1 administered intravaginally at 1.25% dosage twice in a day; format: functional; in short: as §1
Mus musculus [11] = species on record: Mus musculus; experiment: Number of mice recovered from virus infected with Herpes simplex virus type-2 at 2.5% dosage twice in 2 nd day out of 10 mice sampled; format: functional; in short: as §3
Mus musculus [12] = experiment: Effect on the survival rate of mice infected with HSV-2 administered intravaginally at 2.5% dosage twice in a day; format: functional; in short: as §1
Mus musculus [13] = species on record: Mus musculus; experiment: Number of mice recovered from virus infected with Herpes simplex virus type-2 at 2.5% dosage twice in 3 rd day out of 10 mice sampled; format: functional; in short: as §3
Mus musculus [14] = experiment: Effect on the survival rate of mice infected with HSV-2 administered intravaginally at 5% dosage twice in a day; format: functional; in short: as §1
Mus musculus [15] = species on record: Mus musculus; experiment: Number of mice recovered from virus infected with Herpes simplex virus type-2 at 1.25% dosage twice in 7 th day out of 10 mice sampled; format: functional; in short: as §3
Mus musculus [16] = species on record: Mus musculus; experiment: Number of mice recovered from virus infected with Herpes simplex virus type-2 at 10% dosage twice in 6 th day out of 10 mice sampled; format: functional; in short: as §3
Mus musculus [17] = experiment: Effect on the survival rate of mice infected with HSV-1 administered intravaginally at 10% dosage twice in a day; format: functional; in short: as §1
Mus musculus [18] = experiment: Effect on the survival rate of mice iinfected with HSV-1 administered intravaginally at 2.5% dosage twice in a day; format: functional; in short: as §1
Mus musculus [19] = experiment: Effect on the survival rate of mice iinfected with HSV-1 administered intravaginally at 1.25% dosage twice in a day; format: functional; in short: as §1
Mus musculus [20] = experiment: Effect on the survival rate of mice infected with HSV-2 administered intravaginally at 1.25% dosage twice in a day; format: functional; in short: as §1
Mus musculus [21] = species on record: Mus musculus; experiment: Number of mice recovered from virus infected with Herpes simplex virus type-2 at 5% dosage twice in 1 st day out of 10 mice sampled; format: functional; in short: as §3
Mus musculus [22] = species on record: Mus musculus; experiment: Number of mice recovered from virus infected with Herpes simplex virus type-2 at 2.5% dosage twice in 6 th day out of 10 mice sampled; format: functional; in short: as §3
Mus musculus [23] = species on record: Mus musculus; experiment: Number of mice recovered from virus infected with Herpes simplex virus type-2 at 2.5% dosage twice in 4 th day out of 10 mice sampled; format: functional; in short: as §3
Mus musculus [24] = experiment: Effect on the survival rate of mice infected with HSV-2 administered intravaginally at 10% dosage twice in a day; format: functional; in short: as §1
Mus musculus [25] = species on record: Mus musculus; experiment: Number of mice recovered from virus infected with Herpes simplex virus type-2 at 5% dosage twice in 4 th day out of 10 mice sampled; format: functional; in short: as §3
Mus musculus [26] = experiment: Effect on the survival rate of mouse infected with herpes genitalis (HSV-2) administered intravaginally at 5% twice in a day; format: functional
Mus musculus [27] = species on record: Mus musculus; experiment: Number of mice recovered from virus infected with Herpes simplex virus type-2 at 1.25% dosage twice in 1st day out of 10 mice sampled; format: functional; in short: as §3
Mus musculus [28] = species on record: Mus musculus; experiment: Number of mice recovered from virus infected with Herpes simplex virus type-2 at 10% dosage twice in 2 nd day out of 10 mice sampled; format: functional; in short: as §3
Mus musculus [29] = experiment: Effect on the survival rate of mice infected with HSV-1 administered intravaginally at 5% dosage twice in a day; format: functional; in short: as §1
Mus musculus [30] = species on record: Mus musculus; experiment: Number of mice recovered from virus infected with Herpes simplex virus type-2 at 5% dosage twice in 2 nd day out of 10 mice sampled; format: functional; in short: as §3
Mus musculus [31] = species on record: Mus musculus; experiment: Number of mice recovered from virus infected with Herpes simplex virus type-2 at 1.25% dosage twice in 4 th day out of 10 mice sampled; format: functional; in short: as §3
Mus musculus [32] = species on record: Mus musculus; experiment: Number of mice recovered from virus infected with Herpes simplex virus type-2 at 2.5% dosage twice in 1st day out of 10 mice sampled; format: functional; in short: as §3
Mus musculus [33] = species on record: Mus musculus; experiment: Number of mice recovered from virus infected with Herpes simplex virus type-2 at 10% dosage twice in 1st day out of 10 mice sampled; format: functional; in short: as §3
Mus musculus [34] = experiment: Effect on the survival rate of mice infected with HSV-1 administered intravaginally at 2.5% dosage twice in a day; format: functional; in short: as §1
Mus musculus [35] = species on record: Mus musculus; experiment: Number of mice recovered from virus infected with Herpes simplex virus type-2 at 1.25% dosage twice in 3 rd day out of 10 mice sampled; format: functional; in short: as §3
Mus musculus [36] = species on record: Mus musculus; experiment: Number of mice recovered from virus infected with Herpes simplex virus type-2 at 1.25% dosage twice in 2 nd day out of 10 mice sampled; format: functional; in short: as §3
Mus musculus [37] = species on record: Mus musculus; experiment: Number of mice recovered from virus infected with Herpes simplex virus type-2 at 2.5% dosage twice in 7 th day out of 8 mice sampled; format: functional; in short: as §3
Mus musculus [38] = species on record: Mus musculus; experiment: Number of mice recovered from virus infected with Herpes simplex virus type-2 at 10% dosage twice in 4 th day out of 10 mice sampled; format: functional; in short: as §3
Mus musculus [39] = species on record: Mus musculus; experiment: Number of mice recovered from virus infected with Herpes simplex virus type-2 at 5% dosage twice in 3 rd day out of 10 mice sampled; format: functional; in short: as §3
Mus musculus [40] = species on record: Mus musculus; experiment: Number of mice recovered from virus infected with Herpes simplex virus type-2 at 10% dosage twice in 3 rd day out of 10 mice sampled; format: functional; in short: as §3
Mus musculus [41] = species on record: Mus musculus; experiment: Number of mice recovered from virus infected with Herpes simplex virus type-2 at 10% dosage twice in 7 th day out of 10 mice sampled; format: functional; in short: as §3

For `CCc1n[nH]c(CC)c1CCCCCCOc1ccc(OC)cc1Cl`, the MIC (Human alphaherpesvirus 2 [1]) was 6 µg/mL (≈ 16.4 µM), the Average survival (Mus musculus [2]) was >11 days and the Survival (Mus musculus [2]) was 40%. The Average survival (Mus musculus [3]) was >10 days, the Survival (Mus musculus [3]) was 30% and the Average survival (Mus musculus [4]) was >11 days. It also gave a Survival (Mus musculus [4]) of 60%.
For `CCc1n[nH]c(CC)c1CCCCCCOc1cc(Cl)c(OC)cc1Cl`, the MIC (Human alphaherpesvirus 2 [5]) was “inactive”.
In the case of `CCCn1nc(C)c(CCCCCCOc2ccc(OC)cc2Cl)c1C`, the MIC (Human alphaherpesvirus 2 [1]) is reported as 1.5 µg/mL (≈ 3.96 µM).
For `CCc1nn(CCN(C)C)c(CC)c1CCCCCCOc1ccc(OC)cc1Cl`, the MIC (Human alphaherpesvirus 2 [1]) was 6 µg/mL (≈ 13.8 µM).
Work on `COc1ccc(OCCCCCCc2c(C)n[nH]c2C)c(Cl)c1` yielded an MIC (Human alphaherpesvirus 2 [1]) of 3 µg/mL (≈ 8.91 µM).
For `CCc1n[nH]c(CC)c1CCCCCCOc1ccccc1`, the MIC (Human alphaherpesvirus 2 [5]) was “inactive”.
`O=c1[nH]c(=O)n([C@H]2C[C@H](O)[C@@H](CO)O2)cc1I` [IDOXURIDINE] was tested, and the Average survival (Mus musculus [6]) was >9 days, the Survival (Mus musculus [6]) was 10% and the Average survival (Mus musculus [7]) was >11 days. The Survival (Mus musculus [7]) was 40%.
For `CCc1n[nH]c(CC)c1CCCCCCOc1ccc(OC)cc1Cl.CS(=O)(=O)O`, the “No. of mice receovered” value (Mus musculus [8]) was 0, the “No. of mice receovered” value (Mus musculus [9]) was 0 and the Average survival (Mus musculus [10]) was >10 days. For the same compound, the “No. of mice receovered” value (Mus musculus [11]) was 1, the Average survival (Mus musculus [12]) was >12 days and the Survival (Mus musculus [12]) was 70%. The “No. of mice receovered” value (Mus musculus [13]) was 0, the Average survival (Mus musculus [14]) was >13 days and the Survival (Mus musculus [14]) was 90%. The “No. of mice receovered” value (Mus musculus [15]) was 0, the “No. of mice receovered” value (Mus musculus [16]) was 0 and the Average survival (Mus musculus [6]) was >13 days. The Average survival (Mus musculus [17]) was >13 days, the Survival (Mus musculus [17]) was 70% and the Survival (Mus musculus [18]) was 40%. For the same compound, the Survival (Mus musculus [19]) was 30%, the Average survival (Mus musculus [20]) was >10 days and the Survival (Mus musculus [20]) was 40%. For the same compound, the “No. of mice receovered” value (Mus musculus [21]) was 1, the “No. of mice receovered” value (Mus musculus [22]) was 0 and the “No. of mice receovered” value (Mus musculus [23]) was 0. The Average survival (Mus musculus [24]) was >13 days, the Survival (Mus musculus [24]) was 90% and the “No. of mice receovered” value (Mus musculus [25]) was 0. For the same compound, the Survival (Mus musculus [26]) was 80%, the “No. of mice receovered” value (Mus musculus [27]) was 0 and the “No. of mice receovered” value (Mus musculus [28]) was 0. The Average survival (Mus musculus [29]) was >12 days, the Survival (Mus musculus [29]) was 60% and the Average survival (Mus musculus [7]) was >11 days. For the same compound, the Survival (Mus musculus [7]) was 60%, the “No. of mice receovered” value (Mus musculus [30]) was 0 and the “No. of mice receovered” value (Mus musculus [31]) was 0. For the same compound, the “No. of mice receovered” value (Mus musculus [32]) was 0, the “No. of mice receovered” value (Mus musculus [33]) was 0 and the Average survival (Mus musculus [34]) was >11 days. The “No. of mice receovered” value (Mus musculus [35]) was 0, the “No. of mice receovered” value (Mus musculus [36]) was 1 and the “No. of mice receovered” value (Mus musculus [37]) was 0. For the same compound, the “No. of mice receovered” value (Mus musculus [38]) was 0, the “No. of mice receovered” value (Mus musculus [39]) was 0 and the “No. of mice receovered” value (Mus musculus [40]) was 0. For the same compound, the “No. of mice receovered” value (Mus musculus [41]) was 0.
In the case of `CCc1nn(-c2ccccn2)c(CC)c1CCCCCCOc1ccc(OC)cc1Cl`, the MIC (Human alphaherpesvirus 2 [1]) is reported as 6 µg/mL (≈ 13.6 µM).
